The values that follow come from publication PMC4642656 (Journal of Ethnopharmacology, 2015).

Structures are written as SMILES. Like-named read-outs stand apart in the source and are kept apart here.

Format in all cases: cell-based
Test [1] concerns human larynx carcinoma (HEp2) cells. The experiment in a line: MTT cytotoxicity assay, HEp2 cells. In general terms: Formazan colour is commonly taken as a measure of viable cells.
In test [2] the test system is mouse breast cancer (4T1) cells. The experiment in a line: MTT cytotoxicity assay, 4T1 cells.
The test system of test [3] is Plasmodium falciparum chloroquine-resistant (W2) strain. The experiment in a line: Antiplasmodial assay. The procedure, abridged:
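Asexual erythrocytic-stage P. falciparum W2 was kept in continuous in vitro culture. It was tested by modified semiautomated microdilution for inhibition of [G-3H]hypoxanthine incorporation. Cells were harvested onto glass-fibre filters and counted by liquid scintillation as cpm per well at each drug concentration, expressed as % of untreated controls. IC50 was taken from nonlinear regression of the dose-response curve.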

For test [4], the system named is Plasmodium falciparum chloroquine-sensitive (D6) strain. The experiment in a line: Antiplasmodial assay. The settings on record: for IC50: Plasmodium falciparum.
Setting [5] is: Homo sapiens, HEp-2, 48 h, read-out: IC50 HEp2, HEp2 cells, MTT, 48 h.
[6] abbreviates: read-out: IC50 HEp2, HEp2 cells, MTT, 48 h.
Setting [7] is: Mus musculus, 4T1, 48 h, read-out: IC50 4T1, 4T1 cells, MTT, 48 h.
The mark [8] stands for this setting: read-out: IC50 4T1, 4T1 cells, MTT, 48 h.

`CC(=O)O[C@@H]1C[C@H]2C(C)(C)C(=O)C=C[C@]2(C)[C@H]2CC[C@]3(C)C(=CC[C@H]3c3ccoc3)[C@@]21C` [Azadirone (1), azadirone]: the 50% inhibitory concentration (IC50) (commonly the concentration that inhibits the measured activity by half) is below 20 µM in test [1] (setting [5]); 12.8 µM in test [1] (setting [6]); below 20 µM in test [2] (setting [7]); 14.4 µM in test [2] (setting [8]); 29.6 ± 1 µM in test [3] (W2, read-out: IC50 W2); 23.4 ± 0.2 µM in test [4] (D6, read-out: IC50 D6).
On to `CCN(CC)CCCC(C)Nc1ccnc2cc(Cl)ccc12` (stereo not shown) [Chloroquine, reference compound], for which the half-inhibitory concentration (IC50) in test [3] (W2, read-out: IC50 W2 (chloroquine)) was 0.108 µM; in test [4] (D6, read-out: IC50 D6 (chloroquine)), 0.0077 µM. In addition, the “SI: selectivity index [IC50 vero/IC50 (D6)]” value in test [4] (Table 1) turned out to be 5701.
Turning to `CC(=O)O[C@H]1C[C@@H]2[C@@]3(C)CCC(=O)C(C)(C)[C@@H]3C[C@@H](O)[C@@]2(C)C2=CC[C@@H](c3ccoc3)[C@@]21C` [Mzikonone (3), mzikonone], the half-inhibitory concentration (IC50) in test [1] (setting [5]) turned out to be 59.3 ± 1 µM; in test [2] (setting [7]), 38.8 ± 0.4 µM; in test [3] (W2, read-out: IC50 W2), 40.5 ± 3.7 µM; in test [4] (D6, read-out: IC50 D6), 36.6 ± 0.8 µM.
For the compound `C[C@H](C[C@@H](O)[C@@H]1OC1(C)C)[C@@H]1CC[C@]2(C)C3=CC[C@H]4C(C)(C)C(=O)CC[C@]4(C)[C@H]3CC[C@@]12C` [Niloticin (8), niloticin], the IC50 in test [1] (setting [6]) is 6.9 ± 0.6 µM; in test [1] (read-out: IC50 HEp2, HEp2 cells, MTT, 48 h, listed as niloticin (8)), below 20 µM; in test [2] (setting [7]), below 20 µM; in test [2] (setting [8]), 14.5 ± 0.5 µM; in test [3] (W2, read-out: IC50 W2), 77 ± 5.7 µM; in test [4] (D6, read-out: IC50 D6), 48.2 ± 2.3 µM.
